# Experimental data reported in ChEMBL document CHEMBL4689842, “EUbOPEN Chemogenomics Library wave 1” (2021).
# Tested on: U2OS
# Experiment: Multiplex assay against U2OS
# Assay type: toxicity, cell-based
# Details: human
# How it was run: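 At seeding, live cells were stained with Hoechst33342, BioTracker Green Microtubule Cytoskeleton Dye, MitoTracker Red and Annexin V Alexa Fluor 680. After compound addition they were imaged on a CQ1 microscope at 37°C and 5% CO2, and CellPathfinder machine-learning gating sorted them into Hoechst high-intensity objects or normal cells, with normal cells further split into healthy, pyknosed or fragmented nuclei and pyknosed cells into mitotic or apoptotic. Tubulin, mitochondrial-mass and membrane-permeability phenotypes are given as per cents of cells with healthy nuclei.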
# [1] = 12 h, 1 µM, compound concentration 1 uM, replicate 1
# [2] = 12 h, 1 µM, compound concentration 1 uM, replicate 2
# [3] = 12 h, 10 µM, compound concentration 10 uM, replicate 1
# [4] = 12 h, 10 µM, compound concentration 10 uM, replicate 2
# [5] = 24 h, 1 µM, compound concentration 1 uM, replicate 1
# [6] = 24 h, 1 µM, compound concentration 1 uM, replicate 2
# [7] = 24 h, 10 µM, compound concentration 10 uM, replicate 1
# [8] = 24 h, 10 µM, compound concentration 10 uM, replicate 2
# [9] = 48 h, 1 µM, compound concentration 1 uM, replicate 1
# [10] = 48 h, 1 µM, compound concentration 1 uM, replicate 2
# [11] = 48 h, 10 µM, compound concentration 10 uM, replicate 1
# [12] = 48 h, 10 µM, compound concentration 10 uM, replicate 2
structure (smiles),measurement,setting,value
Cn1cc(-c2[nH]c3cc(NC(=O)[C@H](N)C4CCCCC4)cc4c3c2C=NNC4=O)cn1,Population Apoptotic (%),[1],44%
same,Population Fragmented Nuclei (%),[1],11%
same,Population Healthy Nuclei (%),[1],76%
same,Population Hoechst High Intensity Objects (%),[1],3%
same,Population Membrane Permeable-Phenotype (%),[1],6%
same,Population Mitochondria Different-Phenotype (%),[1],4%
same,Population Mitotic Cells (%),[1],55%
same,Population Normal (%),[1],96%
same,Population Pyknosed Nuclei (%),[1],11%
same,Population Tubulin-Different-Phenotype (%),[1],16%
same,Total Cell Count,[1],123
same,Population Apoptotic (%),[2],33%
same,Population Fragmented Nuclei (%),[2],13%
same,Population Healthy Nuclei (%),[2],72%
same,Population Membrane Permeable-Phenotype (%),[2],4%
same,Population Mitochondria Different-Phenotype (%),[2],7%
same,Population Mitotic Cells (%),[2],66%
same,Population Pyknosed Nuclei (%),[2],13%
same,Population Tubulin-Different-Phenotype (%),[2],12%
same,Total Cell Count,[2],51
same,Population Apoptotic (%),[3],47%
same,Population Fragmented Nuclei (%),[3],14%
same,Population Healthy Nuclei (%),[3],60%
same,Population Hoechst High Intensity Objects (%),[3],6%
same,Population Membrane Permeable-Phenotype (%),[3],7%
same,Population Mitochondria Different-Phenotype (%),[3],34%
same,Population Mitotic Cells (%),[3],52%
same,Population Normal (%),[3],93%
same,Population Pyknosed Nuclei (%),[3],25%
same,Population Tubulin-Different-Phenotype (%),[3],28%
same,Total Cell Count,[3],247
same,Population Apoptotic (%),[4],69%
same,Population Fragmented Nuclei (%),[4],37%
same,Population Healthy Nuclei (%),[4],42%
same,Population Hoechst High Intensity Objects (%),[4],9%
same,Population Membrane Permeable-Phenotype (%),[4],21%
same,Population Mitochondria Different-Phenotype (%),[4],53%
same,Population Mitotic Cells (%),[4],30%
same,Population Normal (%),[4],90%
same,Population Pyknosed Nuclei (%),[4],19%
same,Population Tubulin-Different-Phenotype (%),[4],57%
same,Total Cell Count,[4],91
same,Population Apoptotic (%),[5],46%
same,Population Fragmented Nuclei (%),[5],9%
same,Population Healthy Nuclei (%),[5],80%
same,Population Membrane Permeable-Phenotype (%),[5],5%
same,Population Mitochondria Different-Phenotype (%),[5],3%
same,Population Mitotic Cells (%),[5],53%
same,Population Pyknosed Nuclei (%),[5],9%
same,Population Tubulin-Different-Phenotype (%),[5],14%
same,Total Cell Count,[5],121
same,Population Apoptotic (%),[6],43%
same,Population Fragmented Nuclei (%),[6],13%
same,Population Healthy Nuclei (%),[6],70%
same,Population Hoechst High Intensity Objects (%),[6],3%
same,Population Membrane Permeable-Phenotype (%),[6],9%
same,Population Mitochondria Different-Phenotype (%),[6],6%
same,Population Mitotic Cells (%),[6],56%
same,Population Normal (%),[6],96%
same,Population Pyknosed Nuclei (%),[6],15%
same,Population Tubulin-Different-Phenotype (%),[6],15%
same,Total Cell Count,[6],52
same,Population Apoptotic (%),[7],67%
same,Population Fragmented Nuclei (%),[7],17%
same,Population Healthy Nuclei (%),[7],43%
same,Population Hoechst High Intensity Objects (%),[7],8%
same,Population Membrane Permeable-Phenotype (%),[7],10%
same,Population Mitochondria Different-Phenotype (%),[7],16%
same,Population Mitotic Cells (%),[7],32%
same,Population Normal (%),[7],91%
same,Population Pyknosed Nuclei (%),[7],39%
same,Population Tubulin-Different-Phenotype (%),[7],19%
same,Total Cell Count,[7],293
same,Population Apoptotic (%),[8],86%
same,Population Fragmented Nuclei (%),[8],34%
same,Population Healthy Nuclei (%),[8],29%
same,Population Hoechst High Intensity Objects (%),[8],16%
same,Population Membrane Permeable-Phenotype (%),[8],44%
same,Population Mitochondria Different-Phenotype (%),[8],61%
same,Population Mitotic Cells (%),[8],13%
same,Population Normal (%),[8],83%
same,Population Pyknosed Nuclei (%),[8],36%
same,Population Tubulin-Different-Phenotype (%),[8],55%
same,Total Cell Count,[8],106
same,Population Apoptotic (%),[9],45%
same,Population Fragmented Nuclei (%),[9],7%
same,Population Healthy Nuclei (%),[9],81%
same,Population Hoechst High Intensity Objects (%),[9],3%
same,Population Membrane Permeable-Phenotype (%),[9],2%
same,Population Mitochondria Different-Phenotype (%),[9],3%
same,Population Mitotic Cells (%),[9],54%
same,Population Normal (%),[9],96%
same,Population Pyknosed Nuclei (%),[9],10%
same,Population Tubulin-Different-Phenotype (%),[9],17%
same,Total Cell Count,[9],124
same,Population Apoptotic (%),[10],42%
same,Population Fragmented Nuclei (%),[10],15%
same,Population Healthy Nuclei (%),[10],55%
same,Population Hoechst High Intensity Objects (%),[10],5%
same,Population Membrane Permeable-Phenotype (%),[10],16%
same,Population Mitochondria Different-Phenotype (%),[10],18%
same,Population Mitotic Cells (%),[10],57%
same,Population Normal (%),[10],94%
same,Population Pyknosed Nuclei (%),[10],28%
same,Population Tubulin-Different-Phenotype (%),[10],24%
same,Total Cell Count,[10],56
same,Population Apoptotic (%),[11],83%
same,Population Fragmented Nuclei (%),[11],20%
same,Population Healthy Nuclei (%),[11],31%
same,Population Hoechst High Intensity Objects (%),[11],13%
same,Population Membrane Permeable-Phenotype (%),[11],13%
same,Population Mitochondria Different-Phenotype (%),[11],20%
same,Population Mitotic Cells (%),[11],16%
same,Population Normal (%),[11],86%
same,Population Pyknosed Nuclei (%),[11],48%
same,Population Tubulin-Different-Phenotype (%),[11],21%
same,Total Cell Count,[11],395
same,Population Apoptotic (%),[12],100%
same,Population Fragmented Nuclei (%),[12],40%
same,Population Hoechst High Intensity Objects (%),[12],20%
same,Population Membrane Permeable-Phenotype (%),[12],66%
same,Population Mitochondria Different-Phenotype (%),[12],61%
same,Population Mitotic Cells (%),[12],0%
same,Population Normal (%),[12],79%
same,Population Pyknosed Nuclei (%),[12],28%
same,Population Tubulin-Different-Phenotype (%),[12],77%
same,Total Cell Count,[12],103
